Data published in publication PMC3106293 (Xenobiotica; the fate of foreign compounds in biological …, 2009).
Read-outs that look alike come from different tables or passages of the source.

Key:
[1] = system: sulfotransferases (SULTs) in human intestine cytosol; experiment: Sulfation of flavonoids by human intestine cytosol; assay type: in vitro ADME; details: for Km at 30 min: male, human, human intestine cytosol, pH 6.2
Outline: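 Cytosol (50 μg) from a person was incubated in 50 mM sodium phosphate pH 6.2 with 5 mM pNPS, 20 μM PAPS and test compound at 1 μM up to 1000 μM (upper limit varying by compound). After 30 min at 37°C, the reaction was stopped with 0.25 M Tris pH 8.7 and read at 401 nm. Product formation was linear with time. Km came from a Michaelis–Menten fit; means ± SD of three determinations.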

hSULT1E1 = biological target: T1, hSULT1E1 (Homo sapiens, UniProt P49888); experiment: Inhibition of oestradiol sulfation by recombinant hSULT1E1; assay type: biochemical; details: for Inhibition of hSULT1E1-catalysed oestradiol sulfation (in words): substrate 0.15 μM oestradiol, concentration range 1–1000 μM
T1 sequence (P49888 1-294): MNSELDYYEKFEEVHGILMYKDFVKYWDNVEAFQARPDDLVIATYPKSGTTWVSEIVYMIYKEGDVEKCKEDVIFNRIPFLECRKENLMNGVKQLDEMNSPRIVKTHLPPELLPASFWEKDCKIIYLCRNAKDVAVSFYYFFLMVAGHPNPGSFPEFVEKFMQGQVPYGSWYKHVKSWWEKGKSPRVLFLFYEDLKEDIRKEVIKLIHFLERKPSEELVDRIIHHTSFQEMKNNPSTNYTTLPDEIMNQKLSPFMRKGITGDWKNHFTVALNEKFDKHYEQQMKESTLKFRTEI
Outline: (§1)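 Test compound was added in DMSO (1% v/v final). Labelled substrates: [14C]2-naphthol 0.1 mM for hSULT1A1, [3H]DHEA 2 μM for hSULT2A1, [3H]oestradiol 0.15 μM for hSULT1E1. Incubated 30 min at 37°C, stopped with Tris pH 8.7, chloroform-extracted twice, aqueous phase scintillation-counted. IC50 from Hill-slope fit; three determinations.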

hSULT1A3 [2] = biological target: T2, hSULT1A3 (Homo sapiens, UniProt P0DMM9); experiment: Inhibition of dopamine sulfation by recombinant hSULT1A3; assay type: biochemical
hSULT1A1 [3] = biological target: T3, hSULT1A1 (Homo sapiens, UniProt P50225); experiment: Inhibition of 2-naphthol sulfation by recombinant hSULT1A1; assay type: biochemical
Outline: as §1

hSULT1A1 [4] = biological target: T3, hSULT1A1; experiment: Sulfation of flavonoids by recombinant hSULT1A1; assay type: in vitro ADME
[5] = system: human intestine cytosolic SULTs; experiment: Inhibition of oestradiol sulfation by human intestine cytosol; assay type: biochemical; details: read-out: IC50, Oestradiol sulfation, Cytosol, substrate 0.15 μM oestradiol
Outline: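 [3H]oestradiol (0.15 μM final) sulfation by 100 μg intestine cytosol from a person. Buffer 50 mM Tris (pH 6.2) with 20 μM PAPS. Test compound in DMSO (1% v/v final), 0.01–1000 μM. Reaction 30 min at 37°C, quenched with 0.25 M Tris (pH 8.7), chloroform-extracted twice, aqueous phase counted by scintillation. IC50 from a Hill-slope fit; mean ± SD of three determinations.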

hSULT1A3 [6] = biological target: T2, hSULT1A3; experiment: Sulfation of flavonoids by recombinant hSULT1A3
hSULT2A1 = biological target: T4, hSULT2A1 (Homo sapiens, UniProt Q06520); experiment: Inhibition of DHEA sulfation by recombinant hSULT2A1; assay type: biochemical; details: for Inhibition of hSULT2A1-catalysed DHEA sulfation (in words): substrate 2 μM DHEA, concentration range 1–1000 μM
T4 sequence (Q06520 1-285): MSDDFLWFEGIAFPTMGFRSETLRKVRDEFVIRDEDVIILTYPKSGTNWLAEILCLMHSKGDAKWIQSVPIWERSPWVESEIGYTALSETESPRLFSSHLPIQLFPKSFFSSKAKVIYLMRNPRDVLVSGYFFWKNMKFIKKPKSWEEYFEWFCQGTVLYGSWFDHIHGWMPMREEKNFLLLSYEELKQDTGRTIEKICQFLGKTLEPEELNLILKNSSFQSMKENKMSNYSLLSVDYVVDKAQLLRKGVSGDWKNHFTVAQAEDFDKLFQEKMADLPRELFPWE
Outline: as §1

[7] = system: human intestine cytosol (SULT1A1 and SULT1A3); experiment: Inhibition of 2-naphthol sulfation by human intestine cytosol; assay type: biochemical; details: read-out: IC50, 2-Naphthol sulfation, Cytosol, substrate 100 μM 2-naphthol
Outline: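 Radioactive assay in 50 mM Tris (pH 6.2) with 20 μM PAPS and [14C]2-naphthol (0.1 mM final). Enzyme source: 100 μg intestine cytosol from a person. Test compound in DMSO (1% v/v final), 0.01–1000 μM. Incubated 30 min at 37°C, stopped with 0.25 M Tris (pH 8.7), extracted twice with chloroform, aqueous phase scintillation-counted. IC50 fitted with a Hill-slope equation; mean ± SD of three determinations.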

hSULT1A1 [8] = biological target: T3, hSULT1A1; experiment: Inhibition of oestradiol sulfation by recombinant hSULT1A1; assay type: biochemical
[9] = flavonoid as substrate, Michaelis–Menten equation (1), 1–1000 μM catechin, 1–1000 μM epicatechin, 1–128 μM hesperetin, 1–32 μM eriodictyol
[10] = flavonoid as substrate, substrate inhibition equation (2)
[11] = flavonoid as substrate, substrate inhibition equation (2), listed as hesperetin
[12] = flavonoid as substrate, substrate inhibition equation (2), listed as catechin
[13] = substrate inhibition constant of flavonoid sulfation, equation (2)

T3 sequence (P50225 whole entry): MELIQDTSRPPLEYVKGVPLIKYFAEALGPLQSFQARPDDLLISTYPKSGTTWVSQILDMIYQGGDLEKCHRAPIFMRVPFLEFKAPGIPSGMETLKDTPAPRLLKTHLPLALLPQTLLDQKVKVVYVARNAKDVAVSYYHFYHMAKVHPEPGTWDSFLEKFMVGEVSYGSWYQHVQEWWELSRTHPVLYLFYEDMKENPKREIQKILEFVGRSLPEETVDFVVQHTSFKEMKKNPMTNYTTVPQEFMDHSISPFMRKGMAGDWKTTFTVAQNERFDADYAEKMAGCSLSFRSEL
T2 sequence (P0DMM9 whole entry): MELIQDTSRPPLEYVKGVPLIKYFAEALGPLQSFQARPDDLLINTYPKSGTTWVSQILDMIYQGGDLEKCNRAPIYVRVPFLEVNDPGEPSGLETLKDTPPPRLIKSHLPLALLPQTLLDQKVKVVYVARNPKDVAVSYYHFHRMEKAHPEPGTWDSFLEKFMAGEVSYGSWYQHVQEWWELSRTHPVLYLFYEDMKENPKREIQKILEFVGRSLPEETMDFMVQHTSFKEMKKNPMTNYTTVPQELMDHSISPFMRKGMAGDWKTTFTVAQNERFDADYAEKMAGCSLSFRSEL

Vmax (hSULT1A1 [4]; [10]) [nmol/mg/min]	Compound	Vmax [1, 9] [nmol/mg/min]	Km at 30 min [1] [µM]	IC50 (hSULT1E1) [µM]	IC50 (hSULT1A3 [2]) [µM]	IC50 (hSULT1A1 [3]) [µM]	Ki (hSULT1A1 [4]) [µM]	IC50 [5] [µM]	Ki (hSULT1A3 [6]) [µM]	Vmax (hSULT1A3 [6]; [10]) [nmol/mg/min]	IC50 (hSULT2A1) [µM]	IC50 [7] [µM]	also measured
–	COc1ccc([C@@H]2CC(=O)c3c(O)cc(O)cc3O2)cc1O [Hesperetin]	8.9 ± 0.3	66 ± 3.3	90.4 ± 11.5	20.8 ± 8.1	23.4 ± 5.75	3.7 ± 0.11	3.6 ± 0.4	4.2 ± 0.06	303 ± 5.8	152 ± 14.9	32.2 ± 3.6	Vmax (hSULT1A1 [4]; [11]): 92.7 nmol/mg/min; Vmax (hSULT1A3 [6]; [11]): 303 nmol/mg/min
187 ± 9.9	Oc1cc(O)c2c(c1)OC(c1ccc(O)c(O)c1)C(O)C2 (single isomer, unassigned; (+)) [Catechin, (+)catechin]	6.7 ± 0.02	–	–	–	–	–	10.1 ± 1.7	–	342 ± 8.2	–	67.1 ± 6.3	Km [1, 9]: 104 ± 7.3 µM; Inhibition of hSULT1E1-catalysed oestradiol sulfation (in words) (hSULT1E1; listed as (+)catechin): did not significantly inhibit; Inhibition of hSULT1E1-catalysed oestradiol sulfation (in words) (hSULT1E1; listed as catechin): not inhibited; IC50 (hSULT1A3 [2]; read-out: IC50, Dopamine sulfation by hSULT1A3, substrate 50 μM dopamine): 82.5 ± 31.5 µM; IC50 (hSULT1A1 [3]; read-out: IC50, 2-Naphthol sulfation, hSULT1A1, substrate 100 μM 2-naphthol): 8.4 ± 3.3 µM; Km (hSULT1A1 [4]; [10]): 165 ± 8.1 µM; Vmax (hSULT1A1 [4]; [12]): 187 nmol/mg/min; Ki (hSULT1A1 [4]; [13]): 6.37 ± 0.22 µM; Km (hSULT1A3 [6]; [10]): 236 ± 5.6 µM; Vmax (hSULT1A3 [6]; [12]): 342 nmol/mg/min; Ki (hSULT1A3 [6]; [13]): 8 ± 0.29 µM; Inhibition of hSULT2A1-catalysed DHEA sulfation (in words) (hSULT2A1; listed as (+)Catechin): did not significantly inhibit; Inhibition of hSULT2A1-catalysed DHEA sulfation (in words) (hSULT2A1; listed as catechin): not inhibited; IC50 (hSULT1A1 [8]; read-out: IC50, Oestradiol sulfation, hSULT1A1, substrate 0.15 μM oestradiol): 2.6 ± 0.4 µM
188	Oc1cc(O)c2c(c1)O[C@H](c1ccc(O)c(O)c1)[C@H](O)C2 [Epicatechin, (−)epicatechin]	4.2 ± 0.2	149 ± 9.2	–	117 ± 12.9	42.5 ± 8.5	8.7 ± 3.07	22.7 ± 5.6	9.5 ± 0.21	442	–	157 ± 37.6	Inhibition of hSULT1E1-catalysed oestradiol sulfation (in words) (hSULT1E1; listed as (−)epicatechin): did not significantly inhibit; Inhibition of hSULT1E1-catalysed oestradiol sulfation (in words) (hSULT1E1; listed as epicatechin): not inhibited; Inhibition of hSULT2A1-catalysed DHEA sulfation (in words) (hSULT2A1; listed as (−)epicatechin): did not significantly inhibit; Inhibition of hSULT2A1-catalysed DHEA sulfation (in words) (hSULT2A1; listed as epicatechin): not inhibited; IC50 (hSULT1A1 [8]): 6.1 ± 1 µM

Compound	Vmax (hSULT1A1 [4]; [10]) [nmol/mg/min]	Vmax [1, 9] [nmol/mg/min]	Km at 30 min [1] [µM]	IC50 (hSULT1E1) [µM]	IC50 (hSULT1A3 [2]) [µM]	IC50 (hSULT1A1 [3]) [µM]	Ki (hSULT1A1 [4]) [µM]	IC50 [5] [µM]	Ki (hSULT1A3 [6]) [µM]	Vmax (hSULT1A3 [6]; [10]) [nmol/mg/min]	IC50 (hSULT2A1) [µM]	IC50 [7] [µM]	also measured
O=C1C[C@@H](c2ccc(O)c(O)c2)Oc2cc(O)cc(O)c21 [Eriodictyol, eriodictyol]	98.6	19.4 ± 2.4	220 ± 28	677 ± 120	14.7 ± 8.9	15.2 ± 0.9	6.1 ± 0.14	11.8 ± 2	4.6 ± 0.02	269	139 ± 8.8	28.9 ± 4.1	–
